# From PubChem
# NPY-Y1 antag: NPY-Y1 (human) receptor antagonism; HEK293-CNG Y1 cells, membrane potential fluorescence; NPY at EC95, then isoproterenol; inhibition, % at 3.6 µM; hit rate 1% among 200,000; AID 1040;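 active = inhibition above the campaign mean inhibition of all tested compounds plus 3 SD, cut at about 20% in these data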;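 note: 0% = DMSO wells given NPY plus isoproterenol and 100% = isoproterenol alone without NPY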
# Target sequence (P25929 whole entry, looked up): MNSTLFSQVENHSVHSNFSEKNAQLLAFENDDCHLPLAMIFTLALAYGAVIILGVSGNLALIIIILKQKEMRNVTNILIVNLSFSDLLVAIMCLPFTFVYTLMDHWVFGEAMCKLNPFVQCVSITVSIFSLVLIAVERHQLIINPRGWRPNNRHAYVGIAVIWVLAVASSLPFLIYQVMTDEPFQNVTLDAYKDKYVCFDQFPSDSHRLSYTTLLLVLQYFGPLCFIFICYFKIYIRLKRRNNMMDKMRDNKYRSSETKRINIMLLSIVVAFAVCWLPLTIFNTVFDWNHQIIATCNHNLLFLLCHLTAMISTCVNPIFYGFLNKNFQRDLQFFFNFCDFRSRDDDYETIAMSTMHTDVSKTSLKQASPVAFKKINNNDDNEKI
#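 material = HEK293 cells with Y1 receptor plus CNG channel | also added = NPY 25 nM then isoproterenol 1 µM plus Ro 20-1724 25 µM | schedule = dye 3 h, compound 60 min room temperature, stimulation 45 min | measured by = membrane potential fluorescence | benchmarks = high control isoproterenol alone, low control NPY with isoproterenol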
# NPY Y2 blocker: NPY-Y2 (human) receptor antagonism | P49146 | NPY-Y2 expressing cells, antagonist mode | inhibition, % at 2.7 µM | hit rate 0.99% among 140,000 | AID 793; in the data active = inhibition above about 17%;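 note: 0% = vehicle with agonist challenge and 100% = reference antagonist with challenge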
# NPY1 pot ag: potentiators or agonists of human neuropeptide Y receptor Y1; NPY-Y1 expressing cells, potentiator/agonist activation; hit rate 0.37% among 220,000; activation, % at 3.6 µM; P25929; AID 1304; in the data active = activation above about 33%, passing the limit was not always enough;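 note: cells stimulated with NPY at EC10 then isoproterenol at EC100; 0% = low agonist plus stimulus and 100% = saturating agonist plus stimulus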
# NPY-Y2 PAM-ag: human NPY-Y2 potentiation or agonism, primary screen | P49146 | cells expressing NPY-Y2, potentiator/agonist read-out | activation, % at 3.6 µM | hit rate 0.45% among 220,000; in the data active = activation above about 27%;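 note: cells stimulated with NPY near EC25 plus isoproterenol at EC100; 0% = vehicle plus submaximal agonist and 100% = vehicle plus saturating agonist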
# Active calls of the source: *; . = not tested or not shown. In the library only some 1.8% were active in any assay of this set; here they are far more common.
SMILES,NPY-Y1 antag,NPY Y2 blocker,NPY1 pot ag,NPY-Y2 PAM-ag
CC1=NN(c2ccccc2)C(=O)/C1=C/c1cn(C)c2ccccc12,.,.,-8,-4
COC(=O)Cn1c2ccc(Cl)cc2c2nc(C)sc21,.,.,24,-5
CCOC(=O)C(C)(C)N(Cc1ccc(C)cc1)S(=O)(=O)c1ccc(Cl)c([N+](=O)[O-])c1,0,0,76*,51*
COc1ccc(N2CCN(S(=O)(=O)c3ccc(OC)cc3)CC2)cc1,5,0,-11,2
CN(Cc1nccn1C)C(=O)c1cc(COc2ccc3ncccc3c2)on1,-1,.,20,6
CC(=O)c1c(C)nc2ccc(Br)cc2c1C(=O)O,8,5,-10,-18
O=C(CC1C(=O)NCCN1C(=O)Nc1ccc(C(F)(F)F)cc1)Nc1ccc(F)cc1 (stereo not given),.,.,69*,41*
Clc1ccc(-n2c(SC/C=C/c3ccccc3)nnc2-c2cccnc2)cc1,23*,30*,-43,-17
Cc1c(Cl)c([N+](=O)[O-])nn1CC(=O)NC(C)C1CC2CCC1C2 (stereo not given),20*,21*,-12,-4
O=C(NCc1cccc(F)c1)C1CCN(C(=O)c2sccc2-n2cccc2)CC1,-1,.,-3,1
COc1ccc(C(=O)Oc2cc3c4c(c2)C(C)=CC(C)(C)N4C(=O)C3=O)cc1OC,-2,2,8,-13
O=C(CCCOc1ccccc1)Nc1ccc(Br)cc1,22*,5,-21,-33
Cc1cc(OCC(F)(F)C(F)(F)C(F)(F)C(F)(F)C(F)(F)C(F)F)nc(N)n1,0,5,62*,38*
O=C1C2CC=CCC2C(=O)N1c1ccc(NCCc2ccc(Cl)cc2)c([N+](=O)[O-])c1 (stereo not given),2,-4,5,17
COc1ccc(-c2cc(C(=O)Nc3nc4c(C)cccc4s3)c3ccccc3n2)cc1OC,47*,45*,-85,-33
Cc1ccc(C(=O)N/C(=C\c2ccc(-c3ccc(Cl)cc3)o2)C(=O)NCCCN(C)C)cc1,21*,.,-14,-2
O=C(O)/C=C\C(=O)Nc1ccccc1C(=O)N1CCN(c2ccc(Cl)cc2)CC1,2,1,91*,31*
O=C(O)c1cc([N+](=O)[O-])ccc1N1CCCCC1,2,0,-34,-13
COC(=O)c1c(NC(=S)Nc2ccc(C(=O)N3CCOCC3)cc2)sc2c1CCC2,-1,.,4,-3
CCOc1ccc(-c2nnc(SCc3nnc(-c4ccccc4)o3)n2-c2ccccc2F)cc1,26*,19*,-23,-13
O=[N+]([O-])c1cc2c(cc1Br)CCN2,6,.,-8,-19
CN(c1ccccc1C(=O)NC1CCCCC1)S(=O)(=O)c1ccccc1,20*,.,-5,-17
CCCCCCCCCn1c2c(c(=N)c3c1CCC3)CCC2,90*,37*,-132,-36
c1ccc(CN2CCN(c3nc(NCc4ccco4)c4ccccc4n3)CC2)cc1,31*,28*,-26,-16
Cc1cc2c(OCC(O)CNC(C)(C)C)cccc2[nH]1 (stereo not given),-19,3,111*,105*
SMILES,NPY-Y1 antag,NPY Y2 blocker,NPY1 pot ag,NPY-Y2 PAM-ag
Cc1ccc(N/C(N)=N/c2nc(C)cc(N3CCCCC3)n2)c(C)c1,0,.,25,23
CC(=O)NC(=S)Nc1ccc(N2CCOCC2)c(S(=O)(=O)Nc2cc(Cl)ccc2Cl)c1,-1,.,21,7
COc1ccccc1NNC(=O)c1cccnc1Oc1ccccc1,.,.,-8,-13
O=C(O)c1cccc(N2C(=O)C3C4C=CC(C4=C(c4ccccc4)c4ccccc4)C3C2=O)c1 (stereo not given),2,.,-4,-11
c1ccc(N2CCN(c3ncnc4c3oc3ccccc34)CC2)cc1,23*,22*,-14,-24
O/N=C/c1cc(Br)ccc1OCc1ccc(F)cc1,16,18*,-15,-2
CCOc1ccccc1NC(=O)CN1C(=O)CSC(C)C1=O (stereo not given),-1,.,13,-4
Cc1ccccc1/C=N/Nc1nc2ccccc2[nH]1,12,.,-34,-23
OC1CCN(Cc2cccc(Oc3ccccc3)c2)CC1,-2,2,1,5
CCOC(=O)CSc1nc2c(sc(=S)n2-c2ccccc2OC)c(=O)n1Cc1ccco1,34*,27*,8,-33
CC(C)C(c1nnnn1Cc1ccco1)N1CCN(c2cccc(Cl)c2)CC1 (stereo not given),16,9,-2,9
CCN(Cc1ccccc1)C(c1ccc(C)cc1)c1nnnn1C(C)(C)CC (stereo not given),19,12,-28,-27
C[C@H]1O[C@@H](O[C@H]2[C@@H](O)C[C@H](O[C@H]3[C@@H](O)C[C@H](O[C@H]4CC[C@@]5(C)[C@H](CC[C@@H]6[C@@H]5C[C@@H](O)[C@]5(C)[C@@H](C7=CC(=O)OC7)CC[C@]65O)C4)O[C@@H]3C)O[C@@H]2C)C[C@H](O)[C@@H]1O,49*,53*,-88,-22
COCCCNC(=O)c1ccc(C(=O)NCCCOC)cc1,1,0,8,1
CCC(=O)N(CCC(c1ccccc1)c1ccco1)Cc1cccs1 (stereo not given),27*,22*,-12,-5
Cc1[nH]n(C)c(=O)c1[N+](=O)[O-],.,.,6,-5
Cc1ncc(N=Nc2ccccc2Cl)c(-c2ccccc2)n1,7,1,-26,14
Cc1ccc(NCc2nnc(SCc3ccc(C#N)cc3)n2Cc2ccco2)c(C)c1,1,0,14,9
Cc1ccc(C(C)C)c(OCC(O)CN2CCN(CCO)CC2)c1 (stereo not given),-11,4,101*,81*
Cc1ccc2nc(-c3ccc(NC(=S)NC(=O)C(C)C)cc3)sc2c1,-1,-1,51*,13
COCCn1c(=O)[nH]c2cc(C(=O)NCC3CCCO3)ccc2c1=O (stereo not given),-2,-1,74*,12
C=C1CC(C)OC(c2ccccc2OCC(O)CN2CCCCC2)C1 (stereo not given),-10,3,75*,70*
C/C(=N\N=C(/N)SC1CC(=O)N(c2ccc(Br)cc2)C1=O)c1cccs1 (stereo not given),-8,-4,45*,44*
Cc1ccccc1OCC(O)Cn1c(=N)n(Cc2ccccc2)c2ccccc21 (stereo not given),.,.,-3,-17
CCOC(=O)Cc1csc(NC(=O)CSc2nc(-c3ccccc3)c(C#N)c(=O)[nH]2)n1,21*,.,-15,-10
SMILES,NPY-Y1 antag,NPY Y2 blocker,NPY1 pot ag,NPY-Y2 PAM-ag
CC(NC(=O)Cn1ncc(Cl)c(Cl)c1=O)C12CC3CC(CC(C3)C1)C2 (stereo not given),-16,2,82*,72*
CC(=O)NC1C(=O)N(Cc2ccccc2)c2ccc(Br)cc21 (stereo not given),.,.,-5,-12
CN(C)CCCNC(=O)/C(=C\C=C\c1ccccc1)NC(=O)c1ccc([N+](=O)[O-])cc1,.,.,24,22
C=CCc1ccccc1OCC(O)CN(CC)CC (stereo not given),-15,2,103*,89*
Cc1cccc(N2C(=O)C(Oc3ccc(Cl)cc3Cl)C2C=O)c1C (stereo not given),0,-2,54*,10
CCN(Cc1ccccc1)C(c1ccccn1)c1nnnn1C(C)(C)CC (stereo not given),23*,26*,-11,-6
CCc1cc(C(=O)c2ccc(C)cc2)c(NC(=O)CCl)s1,1,1,42*,35*
